# Data from ChEMBL document CHEMBL3817772, “Design, Synthesis, and Biological Evaluations of Hydroxypyridonecarboxylic Acids as Inhibitors of HIV Reverse Transcriptase Associated RNase H” (J Med Chem, 2016).
# Legend:
# [1] = Inhibition of HIV-1 RT-RNase H activity expressed in Escherichia coli JM109 using DNA 3'-end directed cleavage measuring HTS-2 as substrate by fluorescence-based assay; set-up: species or system Human immunodeficiency virus 1
# Method in brief: (§1)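 RT RNase H cleavage of fluorescein/Dabcyl-labelled RNA/DNA duplexes, with substrate in excess over RT. HTS-1 probes internal cleavage, HTS-2 DNA 3'-end-directed cleavage, and HTS-3 (fluorescein RNA annealed to Dabcyl DNA) RNA 5'-end-directed cleavage.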
# [2] = Inhibition of HIV-1 RT-RNase H domain fragment expressed in Escherichia coli by fluorescence-based assay; set-up: species or system Human immunodeficiency virus 1
# [3] = Inhibition of HIV-1 RT-RNase H activity expressed in Escherichia coli JM109 using RNA 5'-end directed cleavage measuring HTS-3 as substrate by fluorescence-based assay; set-up: species or system Human immunodeficiency virus 1; method in brief: as §1
# [4] = biological target: Human immunodeficiency virus type 1 integrase (Human immunodeficiency virus 1, UniProt Q7ZJM1, C280S/F185K); test: Inhibition of full-length HIV-1 integrase F185K/C280S double mutant strand transfer activity expressed in Escherichia coli BL21(DE3) using oligo DNA as substrate preincubated for 10 mins followed by substrate addition incubated for 30 mins by plate reader analysis
# Sequence of Human immunodeficiency virus type 1 integrase (Q7ZJM1 entry or part of it C280S/F185K): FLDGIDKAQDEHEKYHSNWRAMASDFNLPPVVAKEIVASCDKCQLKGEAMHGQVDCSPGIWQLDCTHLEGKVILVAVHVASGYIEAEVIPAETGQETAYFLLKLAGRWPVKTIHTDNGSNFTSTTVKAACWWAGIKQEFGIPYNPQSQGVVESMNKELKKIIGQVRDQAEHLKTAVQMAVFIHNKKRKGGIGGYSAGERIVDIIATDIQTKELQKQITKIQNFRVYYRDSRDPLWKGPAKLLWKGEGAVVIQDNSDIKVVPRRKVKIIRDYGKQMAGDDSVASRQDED
# [5] = Inhibition of HIV-1 RT-RNase H activity expressed in Escherichia coli JM109 using internal cleavage measuring HTS-1 as substrate by fluorescence-based assay; set-up: species or system Human immunodeficiency virus 1; method in brief: as §1
# [6] = biological target: Human immunodeficiency virus type 1 reverse transcriptase (Human immunodeficiency virus 1, UniProt Q72547); test: Inhibition of HIV-1 RT RNA-dependent DNA polymerase activity expressed in Escherichia coli JM109 using [3H]TTP/ poly(rA)-oligo(dT)16 as substrate incubated for 20 mins by liquid scintillation spectrometric analysis
# Method in brief: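 RNA-dependent DNA polymerase reaction in 50 mM Tris-HCl pH 7.4 (37°C), 60 mM KCl, 5 mM MgCl2, with 10 µM [3H]-TTP and 40 nM poly(rA)-oligo(dT)16. Started with 10 nM RT, 20 min at 37°C. Quenched in ice-cold 10% TCA plus 20 mM sodium pyrophosphate, glass-fiber filtered, washed with TCA and ethanol. Incorporation counted by liquid scintillation.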
# [7] = system: Human immunodeficiency virus 1; test: Inhibition of HIV-1 RT-RNase H domain expressed in Escherichia coli JM109 at 30 uM using HTS-1 as substrate preincubated with compound/substrate for 10 mins followed by MgCl2 addition incubated for 10 mins by fluorescence-based assay
# Method in brief: (§2)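 Order-of-addition RNase H assay, HIV-1 RT in this format. Final conditions: 100 nM RT, 250 nM HTS-1 RNA/DNA duplex, 6 mM MgCl2, 30 µM inhibitor, 1% DMSO. RT is pre-incubated 10 min at 37 °C with the specified components. Missing components are then added and the reaction runs 10 min at 37 °C. Fluorescence signal is corrected against a DMSO-only control. Mean ± SD of two independent experiments.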
# [8] = system: Human immunodeficiency virus 1; test: Inhibition of HIV-1 RT-RNase H domain expressed in Escherichia coli JM109 at 30 uM using HTS-1 as substrate preincubated with substrate for 10 mins followed by compound/MgCl2 addition incubated for 2 mins by fluorescence-based assay
# Method in brief: (§3)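 Excess-RT order-of-addition RNase H assay. RT is pre-incubated 10 min at 37 °C with inhibitor or with substrate. Remaining components are added and the reaction runs 2 min at 37 °C. Fluorescence is DMSO-control corrected. Mean ± SD of two independent experiments.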
# [9] = system: Human immunodeficiency virus 1; test: Inhibition of HIV-1 RT-RNase H domain expressed in Escherichia coli JM109 at 30 uM using HTS-1 as substrate preincubated with substrate for 10 mins followed by compound/MgCl2 addition incubated for 10 mins by fluorescence-based assay; method in brief: as §2
# [10] = system: Human immunodeficiency virus 1; test: Inhibition of HIV-1 RT-RNase H domain expressed in Escherichia coli JM109 at 30 uM using HTS-1 as substrate preincubated for 10 mins followed by substrate/MgCl2 addition incubated for 10 mins by fluorescence-based assay; method in brief: as §2
# [11] = system: Human immunodeficiency virus 1; test: Inhibition of HIV-1 RT-RNase H domain expressed in Escherichia coli JM109 at 30 uM using HTS-1 as substrate preincubated for 10 mins followed by substrate/MgCl2 addition incubated for 2 mins by fluorescence-based assay; method in brief: as §3
# [12] = system: Human immunodeficiency virus 1; test: Inhibition of HIV-1 RT-RNase H domain expressed in Escherichia coli JM109 at 30 uM using HTS-1 as substrate preincubated with compound and MgCl2 for 10 mins followed by substrate addition incubated for 10 mins by fluorescence-based assay; method in brief: as §2
# [13] = system: Human immunodeficiency virus 1; test: Antiviral activity against HIV-1 infected in human HeLa P4/R5 cells assessed as inhibition of virus replication pretreated for 16 hrs followed by infection measured after 48 hrs by fluorescence-based beta-galactosidase detection assay; assay type: functional, organism-based
# Method in brief: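 P4R5 indicator cells (CD4, CXCR4, CCR5; HIV LTR-driven β-galactosidase reporter) seeded at 5×10^3 per well in DMEM/10% FBS with puromycin 0.5 µg/ml. Drug exposure 16 h, then HIV infection and a further 48 h. Infection read by fluorescence-based β-galactosidase detection. Triplicate data points; EC50 taken from dose-response.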
# [14] = Cytotoxicity against human HeLa P4/R5 cells up to 25 uM; assay type: cell-based
SMILES,IC50 [1] [µM],IC50 [2] [µM],IC50 [3] [µM],IC50 [4] [µM],IC50 [5] [µM],IC50 [6] [µM],inhibition [7] [%],inhibition [8] [%],inhibition [9] [%],inhibition [10] [%],inhibition [11] [%],inhibition [12] [%],inhibition [13],"EC50 ([13]; Human immunodeficiency virus 1, P4/R5) [µM]",CC50 [14] [µM]
NC(=O)c1cn(Cc2ccc(F)cc2)cc(O)c1=O,> 25,6.8,> 25,32,12,> 25,,,,,,,,,
O=C(O)c1cn(Cc2ccc(-c3ccccc3)cc2)cc(O)c1=O,2.8,1.8,2.9,22,2.5,2.2,37,59,21,68,78,36,,,
O=C(O)c1cn(Cc2cccc(C(F)(F)F)c2)cc(O)c1=O,> 25,,> 25,,,> 25,,,,,,,,,
O=C(O)c1cn(Cc2ccc(Cl)cc2)cc(O)c1=O,> 25,,> 25,,,> 25,,,,,,,,,
O=C(O)c1cn(Cc2ccccc2-c2ccccc2)cc(O)c1=O,25,5.1,> 25,17,7.7,> 25,,,,,,,,,
O=C(O)c1cn(Cc2ccc(F)c(Cl)c2)cc(O)c1=O,> 25,9.8,> 25,44.5,18,> 25,,,,,,,,,
CC(c1cccc2ccccc12)n1cc(O)c(=O)c(C(=O)O)c1 (centres undefined),> 25,3.7,13,2.26,7,19,,,,,,,,,
O=C(O)c1cn(Cc2ccc(Br)cc2)cc(O)c1=O,> 25,> 25,> 25,> 100,> 25,> 25,,,,,,,,,
O=C(O)c1cn(Cc2ccc(Cl)c(Cl)c2)cc(O)c1=O,> 25,4.7,> 25,36,14,> 25,,,,,,,,,
O=C(O)c1cn(Cc2ccccc2)cc(O)c1=O,> 25,11,> 25,35,> 25,> 25,,,,,,,,,
O=C(O)c1cn(Cc2ccc(Cl)cc2Cl)cc(O)c1=O,> 25,4.2,> 25,25,12,> 25,,,,,,,,,
CS(=O)(=O)c1ccc(Cn2cc(O)c(=O)c(C(=O)O)c2)cc1,> 25,25,> 25,> 100,> 25,> 25,,,,,,,,,
O=C(O)c1ccc(Cn2cc(O)c(=O)c(C(=O)O)c2)cc1,> 25,14,> 25,> 100,> 25,> 25,,,,,,,,,
CC(c1ccc(F)cc1)n1cc(O)c(=O)c(C(=O)O)c1 (centres undefined),> 25,5.3,> 25,34,16,> 25,,,,,,,,,
O=C(O)c1cn(Cc2ccc(-c3cnc4ccccc4c3)cc2)cc(O)c1=O,,,,,0.9,,66,74,50,95,91,68,,,
O=C(O)c1cn(-c2ccccc2)cc(O)c1=O,> 25,> 25,> 25,37,> 25,> 25,,,,,,,,,
NCc1ccc(-c2ccc(Cn3cc(O)c(=O)c(C(=O)O)c3)cc2)cc1,4.4,4.4,3.9,7.79,,3.2,,,,,,,,,
O=C(O)c1cn(Cc2ccncc2)cc(O)c1=O,> 25,> 25,> 25,> 100,> 25,> 25,,,,,,,,,
CCOC(=O)c1cn(Cc2ccc(F)cc2)cc(O)c1=O,> 25,> 25,> 25,> 100,> 25,> 25,,,,,,,,,
COc1ccc(Cn2cc(O)c(=O)c(C(=O)O)c2)cc1,,,,,,> 25,27,58,21,69,70,52,,,
NS(=O)(=O)c1ccc(-c2ccc(Cn3cc(O)c(=O)c(C(=O)O)c3)cc2)cc1,1.5,1.3,1,> 100,0.65,1.2,68,80,14,97,92,79,,,
O=C(O)c1c[nH]cc(O)c1=O,> 25,22,> 25,> 100,> 25,> 25,,,,,,,,,
O=C(O)c1cn(Cc2cccc3ccccc23)cc(O)c1=O,,,,,,,35,61,28,58,82,51,Dose-dependent effect,10,> 25
O=C(O)c1cn(Cc2ccc(-c3cccnc3)cc2)cc(O)c1=O,,,,,,> 25,,,,,,,,,
O=C(O)c1cn(Cc2ccc(F)cc2)cc(O)c1=O,> 25,7.8,> 25,35,17,> 25,,,,,,,,,
Cc1cc(Cn2cc(O)c(=O)c(C(=O)O)c2)ccc1F,> 25,9.8,> 25,> 100,17,> 25,,,,,,,,,
O=C(O)c1cn(CC2(c3ccccc3)CCCC2)cc(O)c1=O,5.1,8.2,4.9,14,1.5,1.8,38,15,18,75,42,84,,,
O=C(O)c1cn(Cc2ccc(F)cc2F)cc(O)c1=O,> 25,6.8,> 25,> 100,13,> 25,,,,,,,,,
